Consider six compounds from publication PMC5402713 (Pain, 2017).

The structures appear in SMILES notation.

Series [1] addresses human TRPM8 (Homo sapiens, UniProt Q7Z2W7). Put plainly: Selectivity Ca2+ assay in HEKhTRPM8 cells, menthol-stimulated. Type of series: cell-based. As to conditions: menthol 300 μM, drug up to 50 μM. The method in brief:
(§1)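 Stable HEK293 lines expressing human TRPA1, rat TRPV1 or human TRPM8 were loaded in suspension with Fluo-4/AM (4 μM, 30 min, 37°C) and resuspended in HEPES-buffered saline, pH 7.4. Cells were pre-exposed to test compound in 384-well plates. After baseline reading, cells were stimulated with 30 μM AITC (TRPA1), 2 μM capsaicin (TRPV1) or 300 μM menthol (TRPM8). Background-corrected fluorescence was normalized to initial intensity (F/F₀).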

For series [2], the target named is human ankyrin-like TRPA1 (Homo sapiens, UniProt O75762). The experiment in a line: Selectivity Ca2+ assay in HEKhTRPA1 cells, AITC-stimulated. Type of series: cell-based. As to conditions: AITC 30 μM; for Inhibition of AITC-induced TRPA1 activation: drug up to 50 μM. An outline of the steps:
as §1

In series [3] the target is rat TRPV1 (Rattus norvegicus, UniProt O35433). Put plainly: Selectivity Ca2+ assay in HEKrTRPV1 cells, capsaicin-stimulated. Type of series: cell-based. As to conditions: capsaicin 2 μM, drug up to 50 μM. An outline of the steps:
as §1

The target in series [4] is T1, mouse TRPM3α2 (Mus musculus, UniProt J9SQF3). In kind it is cell-based. Conditions: for TRPM3 inhibition relative to mefenamic acid: primary screen, data not shown; for Hill coefficient of TRPM3 inhibition: Fluo-4-loaded HEKmTRPM3 cells, PregS-induced Ca2+ signal.
T1 sequence (J9SQF3 1-1709 isoform J9SQF3-12): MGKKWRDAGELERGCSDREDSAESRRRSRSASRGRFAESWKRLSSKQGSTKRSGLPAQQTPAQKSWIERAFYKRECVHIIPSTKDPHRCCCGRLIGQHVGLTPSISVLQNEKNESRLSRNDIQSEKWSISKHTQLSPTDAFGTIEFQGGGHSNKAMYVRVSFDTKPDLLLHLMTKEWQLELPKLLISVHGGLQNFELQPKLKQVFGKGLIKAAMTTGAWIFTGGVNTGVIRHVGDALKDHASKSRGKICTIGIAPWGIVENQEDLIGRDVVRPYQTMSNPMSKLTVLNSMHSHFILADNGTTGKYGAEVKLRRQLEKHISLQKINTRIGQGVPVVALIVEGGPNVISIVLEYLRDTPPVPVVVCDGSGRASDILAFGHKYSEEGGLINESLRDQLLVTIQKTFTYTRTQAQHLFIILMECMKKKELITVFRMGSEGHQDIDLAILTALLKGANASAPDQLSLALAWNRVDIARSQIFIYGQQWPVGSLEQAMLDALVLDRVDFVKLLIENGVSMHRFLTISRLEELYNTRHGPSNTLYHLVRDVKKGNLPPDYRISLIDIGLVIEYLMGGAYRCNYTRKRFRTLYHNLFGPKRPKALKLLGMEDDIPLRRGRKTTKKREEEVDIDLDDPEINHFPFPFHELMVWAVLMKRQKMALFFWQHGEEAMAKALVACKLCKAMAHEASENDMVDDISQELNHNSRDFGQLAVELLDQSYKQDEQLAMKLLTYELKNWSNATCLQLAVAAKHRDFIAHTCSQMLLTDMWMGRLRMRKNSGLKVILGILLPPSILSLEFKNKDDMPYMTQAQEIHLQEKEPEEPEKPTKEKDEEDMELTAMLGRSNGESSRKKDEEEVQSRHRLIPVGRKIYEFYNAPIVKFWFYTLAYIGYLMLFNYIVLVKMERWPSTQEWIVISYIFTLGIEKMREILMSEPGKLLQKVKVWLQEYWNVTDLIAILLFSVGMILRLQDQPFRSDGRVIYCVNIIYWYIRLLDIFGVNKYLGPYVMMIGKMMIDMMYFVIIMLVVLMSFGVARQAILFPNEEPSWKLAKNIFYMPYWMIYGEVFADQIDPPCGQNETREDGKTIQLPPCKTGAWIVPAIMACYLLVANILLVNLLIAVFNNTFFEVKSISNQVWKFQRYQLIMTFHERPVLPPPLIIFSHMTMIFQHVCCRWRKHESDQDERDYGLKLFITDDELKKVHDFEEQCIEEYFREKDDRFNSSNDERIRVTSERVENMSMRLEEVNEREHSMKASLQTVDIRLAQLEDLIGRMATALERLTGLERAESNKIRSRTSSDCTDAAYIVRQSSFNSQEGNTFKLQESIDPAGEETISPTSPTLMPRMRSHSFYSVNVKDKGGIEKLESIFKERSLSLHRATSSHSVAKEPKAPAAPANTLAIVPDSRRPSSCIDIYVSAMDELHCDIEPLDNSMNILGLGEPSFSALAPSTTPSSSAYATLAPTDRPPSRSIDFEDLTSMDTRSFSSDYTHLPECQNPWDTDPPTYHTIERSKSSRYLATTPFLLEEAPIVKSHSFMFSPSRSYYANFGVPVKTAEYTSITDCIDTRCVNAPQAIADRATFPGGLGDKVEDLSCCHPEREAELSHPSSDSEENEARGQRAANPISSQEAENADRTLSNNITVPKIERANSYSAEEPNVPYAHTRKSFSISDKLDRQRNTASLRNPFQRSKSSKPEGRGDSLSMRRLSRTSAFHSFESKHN
For series [5] the following is noted: cited from earlier work.
The subject of series [6] is C57BL/6J mice. The experiment in a line: CFA-induced inflammatory thermal hyperalgesia, hot plate. Type of series: in vivo, mouse. Conditions: primidone 1 mg·kg^−1 i.p., 24 hours after CFA.
The target of series [7] is human TRPM3α2 (Homo sapiens, UniProt Q9HCF6). In kind it is cell-based. As to conditions: qualitative; PregS 35 μM, primidone 25 μM. The method in brief: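 HEK293 cells were grown in MEM with Earle's salts, 10% FCS, 2 mM L-glutamine and penicillin/streptomycin. 1–2 days after seeding, they were transfected with 2 μg plasmid encoding human TRPM3α2 C-terminally fused to YFP and used 2 days later. For [Ca²⁺]i measurement, 35 μM PregS and 25 μM test compound were added sequentially. Nontransfected HEK293 cells served as control.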

Series [8] has as its system C57BL/6J mice. The experiment in a line: Pregnenolone sulfate-induced chemical pain in mice. Type of series: in vivo, mouse. As to conditions: for Nociception as duration per single response, compared with controls: data not shown. An outline of the steps: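 Mice received i.p. test compound (0.5, 2, 10 mg·kg⁻¹, suspended in 0.5% Tween 20) or vehicle. After 20 min, 5 nmol PregS (in sterile water, 10 μL total) was injected into the right hind paw. Over 180 s, observers recorded latency to the first response, number of responses and total duration of licking, lifting and shaking. n = 8 each; mean ± SEM; one-way ANOVA.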

Series [9] has as its system C57BL/6J mice. Put plainly: Hot plate test. Conditions: 52°C. Type of series: in vivo, mouse. The method in brief:
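Male C57BL/6J mice were placed on a 52°C hot plate 20 min after i.p. test compound (0.5, 2, 10 mg·kg⁻¹ in 0.5% Tween 20) or vehicle. Latency to the first nocifensive hind-paw response was recorded, with a 45 s cutoff. Mean ± SEM; one-way ANOVA.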

Series [10] concerns the target T1, mouse TRPM3α2. Put plainly: Whole-cell patch-clamp of TRPM3 currents in HEKmTRPM3 cells. In kind it is cell-based.
For series [11], the system named is C57BL/6J mice. The experiment in a line: Tail immersion test. Type of series: in vivo, mouse. Conditions: primidone 1 mg·kg^−1 i.p., 48°C. The method in brief: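 Tail immersion in male C57BL/6J mice given test compound at 1 mg·kg⁻¹ i.p. or vehicle (0.5% Tween 20). Each mouse was restrained in a 50 mL conical tube, and the distal half of the tail was dipped in water at 48.0 ± 0.5°C. Latency to vigorous tail flexion was recorded, with a 15 s cutoff. n = 10 each; mean ± SEM.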

Series [12] has as its system rat DRG neurones. The experiment in a line: Single-cell Fura-2 [Ca2+]i measurement in isolated rat DRG neurones. As to conditions: 10 μM primidone. In kind it is cell-based.
The subject of series [13] is C57BL/6J mice. Put plainly: Exploratory motor activity. In kind it is in vivo, mouse. Conditions: primidone 10 mg·kg^−1 i.p., after 120 minutes. An outline of the steps:
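Male C57BL/6J mice, 10–12 weeks old. Test compound was suspended in 0.5% Tween 20, which also served as vehicle control, and given i.p. Travelled distance in an opaque open-field box was video-tracked for 5 min, both immediately before the hot plate test and 120 min after dosing. n = 10 each; mean ± SEM; one-way ANOVA.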

Series [14] has as its target T1, mouse TRPM3α2. Type of series: cell-based. Conditions: 10 μM primidone, temperature 22 to 37°C, Fura-2.
The subject of series [15] is TRPA1. As to conditions: read-out: EC50 of TRPA1 activation; cited from earlier work.
The conditions of series [16]: physiological pH, no reference given; cited from earlier work.
The target in series [17] is human TRPM2 (Homo sapiens, UniProt O94759). The experiment in a line: H2O2-induced [Ca2+]i signals in HEK cells expressing human TRPM2. Type of series: cell-based. As to conditions: diclofenac at concentrations above 1 μM, data not shown.

The term IC50 denotes the concentration that gives 50% inhibition. The inhibition is the drop in the measured response relative to a control, in per cent. Broadly, the EC50 is the concentration needed to bring the measured effect to its halfway point.

Chain of human TRPM8 (Q7Z2W7 whole entry): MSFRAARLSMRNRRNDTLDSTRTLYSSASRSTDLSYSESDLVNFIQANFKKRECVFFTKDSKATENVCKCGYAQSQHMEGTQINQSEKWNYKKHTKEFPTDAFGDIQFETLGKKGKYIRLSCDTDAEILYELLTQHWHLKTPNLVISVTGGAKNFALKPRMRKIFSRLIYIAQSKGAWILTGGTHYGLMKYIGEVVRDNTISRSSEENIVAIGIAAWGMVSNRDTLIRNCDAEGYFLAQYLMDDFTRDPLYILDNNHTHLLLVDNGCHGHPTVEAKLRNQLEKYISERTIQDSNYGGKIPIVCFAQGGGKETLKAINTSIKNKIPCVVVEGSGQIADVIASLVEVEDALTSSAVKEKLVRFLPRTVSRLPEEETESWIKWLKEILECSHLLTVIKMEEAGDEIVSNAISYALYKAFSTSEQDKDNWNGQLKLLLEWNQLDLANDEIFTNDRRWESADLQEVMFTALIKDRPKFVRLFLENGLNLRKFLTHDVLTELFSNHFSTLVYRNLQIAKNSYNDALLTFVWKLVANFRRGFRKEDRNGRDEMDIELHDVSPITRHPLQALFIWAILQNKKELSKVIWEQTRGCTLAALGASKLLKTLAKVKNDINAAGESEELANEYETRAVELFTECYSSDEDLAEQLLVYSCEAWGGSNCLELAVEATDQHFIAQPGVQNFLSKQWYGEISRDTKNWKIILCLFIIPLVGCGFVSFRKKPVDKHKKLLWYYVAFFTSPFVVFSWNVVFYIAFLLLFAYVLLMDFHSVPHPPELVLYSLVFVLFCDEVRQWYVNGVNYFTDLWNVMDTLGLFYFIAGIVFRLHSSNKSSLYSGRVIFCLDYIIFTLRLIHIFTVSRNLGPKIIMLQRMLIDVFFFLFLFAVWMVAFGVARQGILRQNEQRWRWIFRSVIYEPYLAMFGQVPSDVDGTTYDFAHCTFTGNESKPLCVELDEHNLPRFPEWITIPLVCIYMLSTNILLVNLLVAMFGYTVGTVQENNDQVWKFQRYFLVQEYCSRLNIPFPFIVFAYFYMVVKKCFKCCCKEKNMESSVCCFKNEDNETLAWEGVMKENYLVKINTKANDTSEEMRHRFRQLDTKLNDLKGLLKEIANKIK
Chain of human ankyrin-like TRPA1 (O75762 whole entry): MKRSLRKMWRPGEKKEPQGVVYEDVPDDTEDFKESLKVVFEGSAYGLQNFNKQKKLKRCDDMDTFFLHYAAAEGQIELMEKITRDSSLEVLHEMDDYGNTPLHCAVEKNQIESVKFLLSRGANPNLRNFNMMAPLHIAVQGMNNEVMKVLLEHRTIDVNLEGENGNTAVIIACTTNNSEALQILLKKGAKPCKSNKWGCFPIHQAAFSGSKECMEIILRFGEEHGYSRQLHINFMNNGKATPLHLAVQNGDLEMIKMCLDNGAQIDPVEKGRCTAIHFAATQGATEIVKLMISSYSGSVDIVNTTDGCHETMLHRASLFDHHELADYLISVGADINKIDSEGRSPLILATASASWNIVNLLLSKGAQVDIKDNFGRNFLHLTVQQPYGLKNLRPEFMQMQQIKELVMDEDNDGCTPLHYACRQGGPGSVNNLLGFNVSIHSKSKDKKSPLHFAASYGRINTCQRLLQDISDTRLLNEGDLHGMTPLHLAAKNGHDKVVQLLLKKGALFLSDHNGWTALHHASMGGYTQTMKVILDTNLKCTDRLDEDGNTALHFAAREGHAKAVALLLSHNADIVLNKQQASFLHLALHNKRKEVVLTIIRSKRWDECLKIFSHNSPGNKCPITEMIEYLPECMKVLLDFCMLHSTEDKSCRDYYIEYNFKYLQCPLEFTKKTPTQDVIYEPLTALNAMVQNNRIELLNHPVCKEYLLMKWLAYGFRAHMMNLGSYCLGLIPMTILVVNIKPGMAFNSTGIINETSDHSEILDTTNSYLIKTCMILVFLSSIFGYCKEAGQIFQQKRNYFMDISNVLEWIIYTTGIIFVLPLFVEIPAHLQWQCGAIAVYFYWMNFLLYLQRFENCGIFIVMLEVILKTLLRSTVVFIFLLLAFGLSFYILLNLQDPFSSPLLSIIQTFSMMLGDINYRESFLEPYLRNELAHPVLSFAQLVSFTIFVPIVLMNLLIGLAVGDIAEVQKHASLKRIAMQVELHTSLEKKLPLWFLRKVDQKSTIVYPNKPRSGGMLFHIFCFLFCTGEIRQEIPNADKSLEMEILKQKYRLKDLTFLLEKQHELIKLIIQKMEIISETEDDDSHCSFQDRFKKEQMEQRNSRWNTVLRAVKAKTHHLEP
Chain of rat TRPV1 (O35433 whole entry): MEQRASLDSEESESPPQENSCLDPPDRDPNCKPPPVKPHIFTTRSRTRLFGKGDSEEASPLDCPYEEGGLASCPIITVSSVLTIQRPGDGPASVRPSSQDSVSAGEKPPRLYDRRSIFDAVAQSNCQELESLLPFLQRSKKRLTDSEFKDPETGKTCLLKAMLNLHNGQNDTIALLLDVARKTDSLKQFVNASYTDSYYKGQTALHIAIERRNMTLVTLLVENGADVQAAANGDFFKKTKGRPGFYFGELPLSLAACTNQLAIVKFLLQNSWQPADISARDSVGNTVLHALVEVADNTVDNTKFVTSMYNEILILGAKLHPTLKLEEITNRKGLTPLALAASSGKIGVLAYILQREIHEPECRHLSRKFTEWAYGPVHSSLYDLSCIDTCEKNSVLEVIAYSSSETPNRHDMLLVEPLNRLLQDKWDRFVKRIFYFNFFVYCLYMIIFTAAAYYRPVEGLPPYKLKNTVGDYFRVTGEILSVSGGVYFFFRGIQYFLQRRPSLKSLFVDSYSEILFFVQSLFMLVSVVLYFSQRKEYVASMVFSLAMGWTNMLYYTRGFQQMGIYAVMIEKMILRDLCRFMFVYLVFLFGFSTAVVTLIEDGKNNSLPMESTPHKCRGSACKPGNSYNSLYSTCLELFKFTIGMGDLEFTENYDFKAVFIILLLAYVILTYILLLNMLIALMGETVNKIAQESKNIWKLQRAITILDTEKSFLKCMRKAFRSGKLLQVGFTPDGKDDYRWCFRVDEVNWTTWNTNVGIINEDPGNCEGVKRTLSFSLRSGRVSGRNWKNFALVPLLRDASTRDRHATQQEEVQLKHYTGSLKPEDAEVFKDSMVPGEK

As to `CNCCCC12CCC(c3ccccc31)c1ccccc12` [maprotiline], the “Inhibition of menthol-induced TRPM8 activation” value in series [1] was “no apparent inhibition”. In addition, in series [2], the “Inhibition of AITC-induced TRPA1 activation” value is given as “no apparent inhibition”. Moreover, in series [3], the “Inhibition of capsaicin-induced TRPV1 activation” value is “no apparent inhibition”.

In the case of `Cc1c(Cl)cccc1Nc1ccccc1C(=O)O` [tolfenamic acid], the “TRPM3 inhibition relative to mefenamic acid” value in series [4] was “less potent and poorly specific TRPM3 inhibitors”.

`O=C(O)c1ccccc1Nc1cccc(C(F)(F)F)c1` [flufenamic acid]: in [4], the “TRPM3 inhibition relative to mefenamic acid” value is “less potent and poorly specific TRPM3 inhibitors”.

In the case of `CCC1(c2ccccc2)C(=O)NC(=O)NC1=O` [phenobarbital], the “Plasma concentration of the major active metabolite during primidone therapy” value in series [5] is 15 to 40 µM.

Turning to `CCC1(c2ccccc2)C(=O)NCNC1=O` [primidone], the “Inhibition of menthol-induced TRPM8 activation” value in series [1] is given as “no apparent inhibition”. The Therapeutic plasma concentrations in [5] was 20 to 50 µM. For the same compound, in series [5] (no reference given), the Plasma protein binding result is “less than 10%”. For the same compound, in series [5] (no reference given), the Relative distribution volume is 0.6 L/kg. Also, the “CFA-induced sensitization, hot plate latency” value in [6] was “prevented the signs of CFA-induced sensitization”. The “Effect on PregS-induced responses at the human TRPM3 channel” value in series [7] is recorded as “confirmed the effectiveness”. In [2], the “Inhibition of AITC-induced TRPA1 activation” value is given as “no apparent inhibition”. In addition, in series [8] (primidone 0.5 mg·kg^−1 i.p., 20 minutes before PregS 5 nmol i.pl.), the “Latency and total response duration to PregS-induced pain” value is given as “significant antinociception”. Besides, the results for the “Nociception as duration per single response, compared with controls” value in series [8] (primidone 0.5 mg·kg^−1 i.p.) and in [8] (primidone 10 mg·kg^−1 i.p.) were “significantly reduced” and “intensified”, respectively. Further, the “Number of responses to PregS” value in series [8] (primidone 0.5, 2 and 10 mg·kg^−1 i.p.) is recorded as “not altered”. In addition, the “Response latency on the hot plate” value was “did not differ from controls” in [9] (primidone 10 mg·kg^−1 i.p.); “prolonged the response latency” in series [9] (primidone 0.5 and 2 mg·kg^−1 i.p.). Besides, in series [10] (10 μM primidone, 40 μM PregS and 10 μM clotrimazole), the “Effect on omega pore-like currents evoked by coapplied PregS and clotrimazole” value is listed as “inhibited”. Besides, the “Effect on PregS-induced inward currents” value in [10] (3 and 5 μM primidone, 35 μM PregS) is “almost completely abolished”. Moreover, the “Potency to block TRPM3 currents” value in series [10] (electrophysiological recordings) was “submicromolar potency”. Moreover, the “Latency to tail withdrawal” value in [11] is recorded as “prolonged the latency to tail withdrawal”. The compound also displayed an IC50 in series [4] of about 0.6 µM. For the same compound, in series [4], the “Hill coefficient of TRPM3 inhibition” value amounted to 1.4 ± 0.2. In addition, in series [3], the “Inhibition of capsaicin-induced TRPV1 activation” value is “no apparent inhibition”. Also, the “Inhibition of [Ca2+]i responses of capsaicin treatment” value in series [12] (2 μM capsaicin, data not shown) is given as “not discernibly inhibited”. For the same compound, the “Effect on [Ca2+]i in PregS-responsive DRG neurones” value in [12] (PregS 35 μM) is “immediate decrease in [Ca^2+]i”. In series [13], the “Exploratory activity (travelled distance)” value is listed as “slight reduction of exploratory activity”. Moreover, the “Effect on [Ca2+]i during heat-induced TRPM3 activation” value in series [14] is “rapid and reversible decrease in [Ca^2+]i”.

Turning to `O=C(O)Cc1ccccc1Nc1c(Cl)cccc1Cl` [diclofenac], the “Inhibition of menthol-induced TRPM8 activation” value in series [1] is on record as “almost unaffected”. In [2] (diclofenac at concentrations higher than 50 μM), the “Attenuation of responses to AITC stimulation” value is “about 50%”. For the same compound, the “Effect on PregS-induced inward and outward currents” value in series [10] (25 μM diclofenac in bath, 35 μM PregS) is “almost completely abolished”. The “Effect of intracellularly perfused drug on PregS-induced currents” value in series [10] (25 μM diclofenac in pipette solution) is “did not prevent PregS-induced currents”. For the same compound, in series [10] (read-out: Inhibition of depolarizing inward currents), the inhibition at 5 µM was about 70%. Besides, the “Hill coefficient of TRPM3 inhibition” value in series [4] is given as 1.2 ± 0.1. Further, the EC50 in series [15] was 210 µM. In series [16], the “Share of deprotonized, negatively charged microspecies” value is reported as over 99%. The “Inhibition of H2O2-induced [Ca2+]i signals” value in series [17] is on record as “partial inhibition”.
